In ChEMBL document CHEMBL1122463, “2,3-dihydro-3-(1-pyrryl)spiro[benzofuran-2,4'-piperidine]s and 2,3-dihydro-3-(1-pyrryl)spiro[benzofuran-2,3'-pyrrolidine]s: novel antihypertensive agents” (1983):

Legend:
Format in all cases: functional, Blood
Rattus norvegicus [1] = species on record: Rattus norvegicus; experiment: Oral hypotensive activity in spontaneously hypertensive rats by using tail-cuff method measured as change in systolic BP
Method in brief: (§1)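 Okamoto-Aoki spontaneously hypertensive rats. Compound suspended in distilled water with Tween 80, given po daily, screening dose 50 mg/kg, dose-response at 50, 30, 10 or 3 mg/kg unless stated. Systolic BP by tail-cuff plethysmography on day 1 predose and 2 h, day 3 predose and 2 h, and day 5 predose, 2 and 4 h. Reported as peak decrease on day 3 (or day 5) at 2 h ± SEM. n = 4 in screen, 4–8 per dose.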

Rattus norvegicus [2] = species on record: Rattus norvegicus; experiment: Oral hypotensive activity in spontaneously hypertensive rats by using tail-cuff method measured as the initial BP
Method in brief: (§2)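 Okamoto-Aoki strain spontaneously hypertensive rats. Compounds were suspended in distilled water with Tween 80 and given orally every day at 50, 30, 10 or 3 mg/kg. Systolic BP was measured by tail-cuff plethysmography on day 1 (predose and 2 h), day 3 (predose and 2 h) and day 5 (predose, 2 and 4 h). The screen used 4 rats; dose-response used 4–8 rats per dose.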

Rattus norvegicus [3] = experiment: (§3) Oral hypotensive activity in spontaneously hypertensive rats by using tail-cuff method measured as change in systolic BP at the dose of 10 mg/kg po.
Method in brief: (§4)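 SHR of the Okamoto-Aoki strain, dosed orally every day with compound suspended in distilled water with Tween 80. Systolic pressure was taken by tail-cuff plethysmography on day 1 (predose, 2 h), day 3 (predose, 2 h) and day 5 (predose, 2 and 4 h). Initial BP is the pretreatment systolic pressure, with 4–8 rats per dose in the dose-response screen.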

Rattus norvegicus [4] = experiment: (§5) Oral hypotensive activity in spontaneously hypertensive rats by using tail-cuff method measured as change in systolic BP at the dose of 50 mg/kg po.; method in brief: as §2
Rattus norvegicus [5] = experiment: (§6) Oral hypotensive activity in spontaneously hypertensive rats by using tail-cuff method measured as change in systolic BP at the dose of 5 mg/kg po.; method in brief: as §1
Rattus norvegicus [6] = experiment: (§7) Oral hypotensive activity in spontaneously hypertensive rats by using tail-cuff method measured as change in systolic BP at the dose of 25 mg/kg po.; method in brief: as §1
Rattus norvegicus [7] = experiment: as §6; method in brief: as §2; remark: listed apart in the source
Rattus norvegicus [8] = experiment: as §5; method in brief: as §1; remark: listed apart in the source
Rattus norvegicus [9] = experiment: as §3; method in brief: as §1; remark: listed apart in the source
Rattus norvegicus [10] = experiment: as §7; method in brief: as §4; remark: listed apart in the source
Rattus norvegicus [11] = experiment: as §6; method in brief: as §4; remark: listed apart in the source
Rattus norvegicus [12] = species on record: Rattus norvegicus; experiment: Hypotensive activity in renal hypertensive rats by using tail-cuff method measured as BP on (2/2) day/h postdrug
Method in brief: (§8)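 Renal hypertension made in male Sprague-Dawley rats (Grollman modification). Under pentobarbital (50 mg/kg ip), the right kidney was removed and silk sutures tied around both poles of the left kidney to constrict it. After 3 weeks, rats with systolic BP >150 mmHg were used. Compound given po daily to 4 rats. Systolic BP by tail-cuff plethysmography at the listed day/hour after dosing.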

Rattus norvegicus [13] = species on record: Rattus norvegicus; experiment: Hypotensive activity in renal hypertensive rats by using tail-cuff method measured as BP on (2/0) day/h postdrug; method in brief: as §8
Rattus norvegicus [14] = species on record: Rattus norvegicus; experiment: Hypotensive activity in renal hypertensive rats by using tail-cuff method measured as BP on (1/2) day/h postdrug; method in brief: as §8
Rattus norvegicus [15] = species on record: Rattus norvegicus; experiment: Hypotensive activity in renal hypertensive rats by using tail-cuff method measured as initial BP; method in brief: as §8
Rattus norvegicus [16] = species on record: Rattus norvegicus; experiment: Hypotensive activity in renal hypertensive rats by using tail-cuff method measured as BP on (3/0) day/h postdrug; method in brief: as §8
Rattus norvegicus [17] = species on record: Rattus norvegicus; experiment: Hypotensive activity in renal hypertensive rats by using tail-cuff method measured as BP on (3/2)day/h postdrug; method in brief: as §8

`OCCN1CCC2(CC1)Oc1ccccc1C2n1cccc1` (stereo not given) was tested, and the Delta blood pressure (Rattus norvegicus [1]) was 39 mmHg and the BP (Rattus norvegicus [2]) was 170 mmHg.
`c1ccc(CN2CCC3(C2)Oc2ccccc2C3n2cccc2)cc1` (stereo not given) gave a BP (Rattus norvegicus [3]) of 171 mmHg, a BP (Rattus norvegicus [4]) of 211 mmHg and a Delta blood pressure (Rattus norvegicus [5]) of 27 mmHg. The Delta blood pressure (Rattus norvegicus [6]) was 18 mmHg, the BP (Rattus norvegicus [7]) was 198 mmHg and the Delta blood pressure (Rattus norvegicus [8]) was 42 mmHg. For the same molecule, the Delta blood pressure (Rattus norvegicus [9]) was -10 mmHg and the BP (Rattus norvegicus [10]) was 185 mmHg.
With `CCN(CC)CCN1CCC2(CC1)Oc1ccccc1C2n1cccc1` (stereo not given) the Delta blood pressure (Rattus norvegicus [1]) was 38 mmHg and the BP (Rattus norvegicus [2]) was 185 mmHg.
Molecule `c1ccc2c(c1)OC1(CCNC1)C2n1cccc1` (stereo not given) has a BP (Rattus norvegicus [3]) of 179 mmHg, a Delta blood pressure (Rattus norvegicus [3]) of 36 mmHg and a BP (Rattus norvegicus [4]) of 223 mmHg. It also gave a Delta blood pressure (Rattus norvegicus [4]) of 58 mmHg, a BP (Rattus norvegicus [7]) of 200 mmHg and a Delta blood pressure (Rattus norvegicus [11]) of 17 mmHg. The BP (Rattus norvegicus [10]) was 181 mmHg and the Delta blood pressure (Rattus norvegicus [10]) was 13 mmHg.
In the case of `CN1CCC2(C1)Oc1ccccc1C2n1cccc1` (stereo in doubt; 10), the BP (Rattus norvegicus [4]; 50 mg/kg) is reported as 197 mmHg and the Delta blood pressure (Rattus norvegicus [4]; 50 mg/kg) is reported as 38 mmHg.
`CN1CCC2(C1)Oc1ccccc1C2n1cccc1` (stereo in doubt; 11) showed a BP (Rattus norvegicus [4]; 50 mg/kg) of 180 mmHg and a Delta blood pressure (Rattus norvegicus [4]; 50 mg/kg) of 14 mmHg.
For `C[C@H](CS)C(=O)N1CCC[C@H]1C(=O)O` [CAPTOPRIL], the BP (Rattus norvegicus [12]) was 169 mmHg, the BP (Rattus norvegicus [13]) was 185 mmHg and the BP (Rattus norvegicus [14]) was 181 mmHg. It also gave a BP (Rattus norvegicus [15]) of 192 mmHg, a BP (Rattus norvegicus [16]) of 163 mmHg and a BP (Rattus norvegicus [17]) of 152 mmHg.
